Series [1] addresses T1, Oxysterols receptor LXR-alpha (Homo sapiens) (UniProt Q13133).
T1 sequence (whole entry): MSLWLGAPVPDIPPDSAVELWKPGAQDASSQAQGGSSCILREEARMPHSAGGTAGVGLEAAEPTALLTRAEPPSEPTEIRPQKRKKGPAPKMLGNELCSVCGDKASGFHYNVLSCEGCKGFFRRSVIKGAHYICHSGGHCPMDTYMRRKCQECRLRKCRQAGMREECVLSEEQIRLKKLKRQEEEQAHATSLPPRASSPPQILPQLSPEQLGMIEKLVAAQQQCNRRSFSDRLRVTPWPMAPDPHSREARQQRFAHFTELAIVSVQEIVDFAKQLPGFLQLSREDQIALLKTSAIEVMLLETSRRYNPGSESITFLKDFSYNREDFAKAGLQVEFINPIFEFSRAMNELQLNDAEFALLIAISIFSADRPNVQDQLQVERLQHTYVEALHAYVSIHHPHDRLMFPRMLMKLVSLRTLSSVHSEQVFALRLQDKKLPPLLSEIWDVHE
Kind of series: Agonist activity against human LXRalpha in human HEK293T cells co-expressing pFR/pRL-Luc assessed as receptor activation at 10 uM incubated for 14 to 16 hrs by hybrid reporter gene assay relative to bexarotene. Format: cell-based. Conditions: filed as agonist, time 14-16 hrs. In outline:
(§1)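 Gal4 hybrid reporter assay in HEK293T cells, seeded 24 h before transfection (Lipofectamine LTX, Opti-MEM) with pFR-Luc, pRL-SV40 and pFA-CMV plasmid carrying the hinge region and LBD of the human receptor. After 5 h, compound added in 0.1% DMSO, with 0.1% DMSO alone as untreated control. Dual-Glo luciferase read after 14−16 h; firefly/renilla normalized; duplicates, ≥2 independent experiments.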
Background: A reporter such as luciferase makes a cellular process visible.

Series [2] is described as follows: Plasma concentration in mouse at 10 mg/kg, po measure after 3 hrs. Type of series: ADME, organism-based. In outline: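 Mice, n = 3, received a single oral dose of 10 mg/kg in water with 1% hydroxypropyl methylcellulose/Tween 80 (99:1). Tail-vein blood was drawn at 30 and 60 min and tissue collected at 3 h. Compound was quantified by LC−MS and PK derived by noncompartmental analysis.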

Series [3] concerns the target T2, Peroxisome proliferator-activated receptor gamma (Homo sapiens) (UniProt P37231).
T2 sequence (whole entry): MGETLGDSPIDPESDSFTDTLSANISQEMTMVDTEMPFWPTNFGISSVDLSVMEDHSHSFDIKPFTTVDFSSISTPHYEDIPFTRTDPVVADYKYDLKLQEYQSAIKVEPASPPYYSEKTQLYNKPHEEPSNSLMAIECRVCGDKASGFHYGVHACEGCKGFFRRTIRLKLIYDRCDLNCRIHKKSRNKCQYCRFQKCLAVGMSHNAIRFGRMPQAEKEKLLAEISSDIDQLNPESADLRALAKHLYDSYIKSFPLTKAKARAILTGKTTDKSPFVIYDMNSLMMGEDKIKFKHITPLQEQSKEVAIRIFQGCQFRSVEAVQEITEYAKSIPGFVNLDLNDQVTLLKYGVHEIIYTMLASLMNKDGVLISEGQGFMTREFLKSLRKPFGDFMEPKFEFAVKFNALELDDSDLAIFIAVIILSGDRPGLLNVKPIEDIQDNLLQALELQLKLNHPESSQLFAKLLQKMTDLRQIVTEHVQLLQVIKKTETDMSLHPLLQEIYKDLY
Briefly: Agonist activity against human PPARgamma in human HEK293T cells co-expressing pFR/pRL-Luc assessed as receptor activation at 10 uM incubated for 14 to 16 hrs by hybrid reporter gene assay relative to bexarotene. Format: cell-based. Particulars: filed as agonist, time 14-16 hrs. In outline: as §1

Series [4] has as its target T3, Retinoic acid receptor RXR-gamma (Homo sapiens, UniProt P48443).
T3 sequence (P48443 whole entry): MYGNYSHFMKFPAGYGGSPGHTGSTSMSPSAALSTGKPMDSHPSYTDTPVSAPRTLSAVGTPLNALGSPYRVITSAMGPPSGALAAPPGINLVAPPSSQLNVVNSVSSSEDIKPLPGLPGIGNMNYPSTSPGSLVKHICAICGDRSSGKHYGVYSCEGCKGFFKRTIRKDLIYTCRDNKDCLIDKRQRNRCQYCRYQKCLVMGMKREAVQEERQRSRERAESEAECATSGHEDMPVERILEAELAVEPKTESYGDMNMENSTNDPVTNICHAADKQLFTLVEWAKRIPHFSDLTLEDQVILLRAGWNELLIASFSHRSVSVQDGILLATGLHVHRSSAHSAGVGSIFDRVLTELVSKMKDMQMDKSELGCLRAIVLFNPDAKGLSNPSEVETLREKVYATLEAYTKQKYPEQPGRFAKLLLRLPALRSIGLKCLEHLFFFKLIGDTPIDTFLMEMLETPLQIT
Kind of series: Agonist activity at human RXRgamma transfected in human HEK293T cells co-expressing pFR/pRL-Luc incubated for 14 to 16 hrs by hybrid reporter gene assay. Format: cell-based.

The target of series [5] is T4, Retinoic acid receptor RXR-beta (Homo sapiens, UniProt P28702).
T4 sequence (P28702 whole entry): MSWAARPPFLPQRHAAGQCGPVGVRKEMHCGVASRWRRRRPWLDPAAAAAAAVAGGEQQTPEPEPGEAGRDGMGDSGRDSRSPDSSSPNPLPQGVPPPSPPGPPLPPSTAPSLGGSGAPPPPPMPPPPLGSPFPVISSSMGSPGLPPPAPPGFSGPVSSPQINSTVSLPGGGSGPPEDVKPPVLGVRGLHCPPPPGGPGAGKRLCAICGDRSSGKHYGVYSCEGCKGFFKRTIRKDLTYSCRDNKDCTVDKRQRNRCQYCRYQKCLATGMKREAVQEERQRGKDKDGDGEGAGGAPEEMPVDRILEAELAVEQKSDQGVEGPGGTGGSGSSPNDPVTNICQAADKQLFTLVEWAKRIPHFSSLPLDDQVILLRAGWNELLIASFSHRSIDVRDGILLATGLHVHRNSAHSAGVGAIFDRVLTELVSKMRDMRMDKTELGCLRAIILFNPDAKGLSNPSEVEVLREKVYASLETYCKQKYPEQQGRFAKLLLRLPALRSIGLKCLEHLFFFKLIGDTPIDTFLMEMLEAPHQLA
Kind of series: Agonist activity at human RXRbeta transfected in human HEK293T cells co-expressing pFR/pRL-Luc incubated for 14 to 16 hrs by hybrid reporter gene assay. Format: cell-based.

For series [6], the target named is T5, Nuclear receptor subfamily 1 group I member 3 (Homo sapiens, UniProt Q14994).
T5 sequence (Q14994 whole entry): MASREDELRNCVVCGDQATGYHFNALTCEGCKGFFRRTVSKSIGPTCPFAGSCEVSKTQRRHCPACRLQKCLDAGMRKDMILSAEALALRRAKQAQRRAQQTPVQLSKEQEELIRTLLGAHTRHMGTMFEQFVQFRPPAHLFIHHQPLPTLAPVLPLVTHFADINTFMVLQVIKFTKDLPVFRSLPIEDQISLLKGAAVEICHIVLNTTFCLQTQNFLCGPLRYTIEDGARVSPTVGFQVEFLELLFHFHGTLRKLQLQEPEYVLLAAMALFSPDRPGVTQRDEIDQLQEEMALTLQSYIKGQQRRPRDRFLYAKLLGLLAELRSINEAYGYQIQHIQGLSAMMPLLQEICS
Briefly: Agonist activity against human CAR in human HEK293T cells co-expressing pFR/pRL-Luc assessed as receptor activation at 10 uM incubated for 14 to 16 hrs by hybrid reporter gene assay relative to bexarotene. Format: cell-based. Conditions: time 14-16 hrs. In outline:
as §1

This note sets out measurements from ChEMBL document CHEMBL4834419 (J Med Chem, 2021).

The EC50 is the midpoint of the concentration-response curve. A high value points to a less potent agent.

Molecules are shown by their SMILES.

Regarding `O=C(O)CCCc1cc(-c2cc(Cl)cc(Cl)c2)n(-c2ccccc2)n1`, the values for the Activity in series [1], in series [3] and in series [6] were 1%, 2% and 5%, respectively. Further, in series [2], the concentration at 3 h was determined as 35000 ng/mL. Besides, the EC50 turned out to be 1600 nM in series [4] and 350 nM in series [5].
